# Measurements reported in BindingDB's records for doi:10.1128/aac.00067-07 (Rutgers University, 2007).
# What was measured:
# 1,3-beta-glucan synthase [1] = target: 1,3-beta-glucan synthase (Pichia kudriavzevii, UniProt Q4U2W2); assay: Inhibition of FKS1 from Candida krusei 98 isolate
# In short: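 Glucan synthase enzyme complex isolated from the pretreatment clinical strain Ck-98 and titrated with the echinocandin. Inhibition curves were fitted with a sigmoidal variable-slope dose-response model to give IC50 in ng/ml.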
# 1,3-beta-glucan synthase [2] = target: 1,3-beta-glucan synthase (Pichia kudriavzevii, UniProt Q4U2W2, F655C); assay: Inhibition of FKS1 T2080K mutant from Candida krusei 100 isolate
# In short: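 Glucan synthase enzyme complex isolated from posttreatment strain Ck-100. Caspofungin titrated against the enzyme. Inhibition curve fitted with a two-site competition algorithm to give IC50 in ng/ml.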
# Chain of 1,3-beta-glucan synthase (Pichia kudriavzevii, UniProt Q4U2W2) (Q4U2W2 whole entry): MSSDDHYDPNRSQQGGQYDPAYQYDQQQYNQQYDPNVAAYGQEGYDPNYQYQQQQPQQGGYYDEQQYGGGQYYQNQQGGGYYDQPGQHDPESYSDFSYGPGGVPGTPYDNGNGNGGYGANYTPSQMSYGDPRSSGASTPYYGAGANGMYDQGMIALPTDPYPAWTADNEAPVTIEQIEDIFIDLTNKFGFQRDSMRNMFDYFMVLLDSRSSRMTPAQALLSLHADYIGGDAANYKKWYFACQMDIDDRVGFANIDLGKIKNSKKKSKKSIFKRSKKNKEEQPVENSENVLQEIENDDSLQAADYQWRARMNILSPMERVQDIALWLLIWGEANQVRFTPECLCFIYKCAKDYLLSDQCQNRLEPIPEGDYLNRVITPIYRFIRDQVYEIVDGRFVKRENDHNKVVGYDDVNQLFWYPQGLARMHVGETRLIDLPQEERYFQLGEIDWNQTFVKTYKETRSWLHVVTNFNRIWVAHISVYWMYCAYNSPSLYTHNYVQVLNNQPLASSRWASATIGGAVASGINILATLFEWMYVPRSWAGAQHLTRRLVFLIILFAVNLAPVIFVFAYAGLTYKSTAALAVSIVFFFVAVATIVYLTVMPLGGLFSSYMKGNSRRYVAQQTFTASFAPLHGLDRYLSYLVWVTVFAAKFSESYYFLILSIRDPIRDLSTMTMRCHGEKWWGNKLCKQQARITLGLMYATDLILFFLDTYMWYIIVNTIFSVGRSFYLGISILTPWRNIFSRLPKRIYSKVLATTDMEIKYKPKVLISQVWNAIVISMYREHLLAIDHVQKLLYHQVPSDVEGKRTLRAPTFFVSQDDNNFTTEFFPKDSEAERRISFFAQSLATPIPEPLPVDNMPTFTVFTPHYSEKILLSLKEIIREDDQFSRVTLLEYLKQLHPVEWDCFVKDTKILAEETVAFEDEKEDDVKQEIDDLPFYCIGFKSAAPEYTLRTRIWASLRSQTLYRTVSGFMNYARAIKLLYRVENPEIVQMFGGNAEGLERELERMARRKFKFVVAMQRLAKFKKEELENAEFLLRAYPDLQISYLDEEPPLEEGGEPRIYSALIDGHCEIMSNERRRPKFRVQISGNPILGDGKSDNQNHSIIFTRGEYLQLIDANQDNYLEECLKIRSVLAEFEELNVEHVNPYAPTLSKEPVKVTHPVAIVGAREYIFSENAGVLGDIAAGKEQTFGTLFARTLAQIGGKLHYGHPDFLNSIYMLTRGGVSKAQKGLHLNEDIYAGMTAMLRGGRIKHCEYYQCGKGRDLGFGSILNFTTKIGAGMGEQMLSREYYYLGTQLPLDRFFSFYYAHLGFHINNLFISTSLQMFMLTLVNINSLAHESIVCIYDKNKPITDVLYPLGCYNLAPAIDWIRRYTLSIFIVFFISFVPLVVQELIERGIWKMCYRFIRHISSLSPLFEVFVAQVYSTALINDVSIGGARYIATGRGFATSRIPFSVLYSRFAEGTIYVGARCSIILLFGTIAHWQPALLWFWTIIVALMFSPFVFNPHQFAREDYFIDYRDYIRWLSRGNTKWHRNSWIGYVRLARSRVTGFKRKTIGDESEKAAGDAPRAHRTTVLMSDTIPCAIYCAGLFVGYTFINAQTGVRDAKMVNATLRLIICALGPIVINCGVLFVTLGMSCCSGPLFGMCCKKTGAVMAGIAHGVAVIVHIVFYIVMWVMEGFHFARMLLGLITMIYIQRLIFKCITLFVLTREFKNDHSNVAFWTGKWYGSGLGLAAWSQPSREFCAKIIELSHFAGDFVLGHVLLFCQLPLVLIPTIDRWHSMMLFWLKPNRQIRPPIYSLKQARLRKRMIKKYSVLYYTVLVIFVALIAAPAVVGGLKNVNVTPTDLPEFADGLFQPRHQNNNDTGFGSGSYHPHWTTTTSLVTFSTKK
# Chain of 1,3-beta-glucan synthase (Pichia kudriavzevii, UniProt Q4U2W2, F655C) (Q4U2W2 entry or part of it F655C): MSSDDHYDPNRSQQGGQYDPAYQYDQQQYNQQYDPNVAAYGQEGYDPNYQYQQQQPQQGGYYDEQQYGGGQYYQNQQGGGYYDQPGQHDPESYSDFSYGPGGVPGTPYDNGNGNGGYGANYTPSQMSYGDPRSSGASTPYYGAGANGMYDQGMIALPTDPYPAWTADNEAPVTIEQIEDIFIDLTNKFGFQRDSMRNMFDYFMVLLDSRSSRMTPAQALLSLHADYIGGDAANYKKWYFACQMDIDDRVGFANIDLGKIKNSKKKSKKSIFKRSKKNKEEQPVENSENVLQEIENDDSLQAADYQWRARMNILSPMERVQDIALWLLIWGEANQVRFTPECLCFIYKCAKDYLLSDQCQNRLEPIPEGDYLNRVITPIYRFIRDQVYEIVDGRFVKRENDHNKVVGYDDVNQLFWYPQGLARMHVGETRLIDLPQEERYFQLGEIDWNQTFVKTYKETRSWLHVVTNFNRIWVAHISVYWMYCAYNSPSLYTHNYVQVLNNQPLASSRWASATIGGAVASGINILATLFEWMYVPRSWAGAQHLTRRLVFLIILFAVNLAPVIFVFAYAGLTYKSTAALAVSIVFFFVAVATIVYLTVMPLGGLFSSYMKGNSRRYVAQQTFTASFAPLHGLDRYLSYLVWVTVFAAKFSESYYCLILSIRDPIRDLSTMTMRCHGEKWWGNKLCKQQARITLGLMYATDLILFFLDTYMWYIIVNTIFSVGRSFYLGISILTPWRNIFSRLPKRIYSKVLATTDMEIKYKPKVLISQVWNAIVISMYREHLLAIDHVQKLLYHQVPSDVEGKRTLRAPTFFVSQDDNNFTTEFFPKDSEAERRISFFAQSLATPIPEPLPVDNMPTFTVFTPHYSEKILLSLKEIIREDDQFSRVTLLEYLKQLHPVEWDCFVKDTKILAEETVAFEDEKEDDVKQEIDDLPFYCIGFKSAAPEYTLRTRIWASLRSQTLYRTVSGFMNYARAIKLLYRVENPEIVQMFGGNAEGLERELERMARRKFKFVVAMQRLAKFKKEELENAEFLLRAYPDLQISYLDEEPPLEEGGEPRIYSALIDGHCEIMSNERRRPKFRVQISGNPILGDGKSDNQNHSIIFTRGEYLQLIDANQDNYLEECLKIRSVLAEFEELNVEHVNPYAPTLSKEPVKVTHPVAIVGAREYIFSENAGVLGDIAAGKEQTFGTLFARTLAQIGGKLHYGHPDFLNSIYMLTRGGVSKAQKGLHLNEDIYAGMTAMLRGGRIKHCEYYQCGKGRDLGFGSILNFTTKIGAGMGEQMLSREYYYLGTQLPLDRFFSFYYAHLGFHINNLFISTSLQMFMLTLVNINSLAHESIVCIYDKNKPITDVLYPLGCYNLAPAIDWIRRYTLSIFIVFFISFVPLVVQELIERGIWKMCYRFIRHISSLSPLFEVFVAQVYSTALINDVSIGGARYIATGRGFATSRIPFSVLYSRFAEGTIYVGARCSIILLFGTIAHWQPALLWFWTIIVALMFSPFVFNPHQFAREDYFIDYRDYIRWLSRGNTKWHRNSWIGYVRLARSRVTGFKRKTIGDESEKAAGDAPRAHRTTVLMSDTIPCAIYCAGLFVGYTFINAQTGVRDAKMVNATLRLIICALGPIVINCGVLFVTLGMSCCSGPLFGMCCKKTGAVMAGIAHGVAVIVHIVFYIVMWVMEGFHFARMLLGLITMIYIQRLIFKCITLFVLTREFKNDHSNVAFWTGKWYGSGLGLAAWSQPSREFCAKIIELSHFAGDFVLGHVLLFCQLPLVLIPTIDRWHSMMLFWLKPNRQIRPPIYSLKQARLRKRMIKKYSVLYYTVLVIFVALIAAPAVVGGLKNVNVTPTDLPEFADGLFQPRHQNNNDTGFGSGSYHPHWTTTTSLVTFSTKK
structure (smiles),measurement,setting,value
CCC(C)CC(C)CCCCCCCCC(=O)N[C@H]1C[C@@H](O)[C@@H](NCCN)NC(=O)[C@@H]2[C@@H](O)CCN2C(=O)[C@H]([C@H](O)CCN)NC(=O)[C@H]([C@H](O)[C@@H](O)c2ccc(O)cc2)NC(=O)[C@@H]2C[C@@H](O)CN2C(=O)[C@H]([C@@H](C)O)NC1=O (some centres not stated) [CHEBI:474180],IC50,"1,3-beta-glucan synthase [1]",6.8 ng/mL
same,IC50,"1,3-beta-glucan synthase [2]",3940 ng/mL
